Data as given in PMC9435035 (ACS Omega, 2022).

Experiments:
Balb/C mice = assay: acute toxicity study in mice; assay type: in vivo; settings: for mortality: maximum oral dose of 2000 mg/kg (b.w.); for toxic effects (diarrhea, convulsions, lethargy, sleeping, salivation, tremor): oral up to 2000 mg/kg, observed daily for 2 weeks
Method in brief: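 Two-phase modified Lorke protocol in Balb/C mice (20–25 g), four per group. Phase 1: control given Tween-80 (2%); other groups received oral test compound at 100, 500 or 1000 mg/kg. Phase 2: oral doses of 1250, 1500 and 2000 mg/kg. Animals observed for the first 24 h, then daily for 2 weeks for diarrhea, convulsions, lethargy, sleeping, salivation and tremors, with mortality monitored.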

[1] = body weight of STZ-induced diabetic rats; assay type: in vivo, Wistar albino rats; settings: for body weight, day 1: day 1, in g (unit assumed); for body weight, day 7: day 7, in g (unit assumed); for body weight, day 14: day 14, in g (unit assumed); for body weight, day 21: day 21, in g (unit assumed); for body weight, day 28: day 28, in g (unit assumed)
Method in brief: (§1)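 Male Wistar albino rats (170–200 g, 8–10 weeks), fasted overnight, given STZ 50 mg/kg i.p. in 0.1 M citrate buffer, then 10% glucose for 3 days. Tail-vein glucose by glucometer at 72 h; >250 mg/dL counted as diabetic. Body weight and blood glucose on days 1, 7, 14, 21 and 28. Means ± SEM, one-way ANOVA with Dunnett's test.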

[2] = test system: streptozotocin-induced diabetic Wistar rats; assay: antidiabetic activity: blood glucose in STZ-induced diabetes; assay type: in vivo, Wistar albino rats
Method in brief: as §1

[3] = test system: streptozotocin-induced diabetic Wistar rats; assay: serum profile; assay type: in vivo, Wistar albino rats; settings: STZ-diabetic rats; for (ALP) IU / (SGOT) IU / (SGPT) IU: serum
Method in brief: (§2)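 STZ-diabetic Wistar rats (n = 8 per group) received test compound at 10 or 20 mg/kg p.o., or glibenclamide 500 μg/kg p.o., once daily for 28 days; controls received vehicle. On day 28, rats were anesthetised with pentobarbital sodium (35 mg/kg) and blood was drawn by cardiac puncture. Serum ALP, SGPT, SGOT, LDL, HDL, TG, total cholesterol, creatinine and insulin were measured. Means ± SEM, one-way ANOVA with Dunnett's test.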

[4] = test system: streptozotocin-induced diabetic Wistar rats; assay: lipid profile in streptozotocin-induced diabetes; assay type: in vivo, Wistar albino rats; settings: STZ-diabetic rats
Method in brief: as §2

[5] = test system: overnight fasted normal rats; assay: oral glucose tolerance test; assay type: in vivo, Wistar albino rats; settings: OGTT, glucose 3 g/kg oral
α-glucosidase = α-glucosidase (Saccharomyces cerevisiae, UniProt P53341); assay: α-glucosidase inhibitory activity; assay type: biochemical; settings: read-out: glucosidase inhibition IC50 ± SEM; mean ± SEM
Chain of α-glucosidase (P53341 whole entry): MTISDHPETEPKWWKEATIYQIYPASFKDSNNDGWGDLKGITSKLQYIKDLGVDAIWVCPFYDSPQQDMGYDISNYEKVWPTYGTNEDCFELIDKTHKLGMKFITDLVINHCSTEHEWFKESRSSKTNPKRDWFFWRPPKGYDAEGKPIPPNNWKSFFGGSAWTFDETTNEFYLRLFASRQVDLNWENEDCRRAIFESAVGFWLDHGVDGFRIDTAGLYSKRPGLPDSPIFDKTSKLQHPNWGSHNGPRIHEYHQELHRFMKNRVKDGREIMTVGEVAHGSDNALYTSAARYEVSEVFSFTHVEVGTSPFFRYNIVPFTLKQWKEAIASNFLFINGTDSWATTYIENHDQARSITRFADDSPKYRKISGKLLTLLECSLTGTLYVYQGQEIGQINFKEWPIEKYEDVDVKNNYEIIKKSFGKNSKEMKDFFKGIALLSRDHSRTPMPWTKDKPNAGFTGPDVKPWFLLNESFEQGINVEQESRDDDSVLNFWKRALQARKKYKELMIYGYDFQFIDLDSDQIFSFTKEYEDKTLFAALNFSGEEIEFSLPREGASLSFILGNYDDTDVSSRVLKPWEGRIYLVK

[6] = 20 mg/kg p.o. once daily, day 28, 20 mg/kg

For “1-Phenyl-3-(4-(4-(p-tolyl)-2,3-dihydrobenzo[b][1,5]thiazepin-2-yl)phenyl)prop-2-en-1-one [6B]”, the mortality (Balb/C mice) was “no mortality”, the “toxic effects (diarrhea, convulsions, lethargy, sleeping, salivation, tremor)” value (Balb/C mice) was “no toxic effects” and the “body weight, day 1” value ([1]; 10 mg/kg) was 190.0 ± 3.98. For the same substance, the “body weight, day 7” value ([1]; 10 mg/kg) was 182.5 ± 4.19, the “body weight, day 14” value ([1]; 10 mg/kg) was 187.1 ± 4.88 and the “body weight, day 21” value ([1]; 10 mg/kg) was 183.4 ± 4.60. For the same substance, the “body weight, day 28” value ([1]; 10 mg/kg) was 180.9 ± 4.23, the “body weight, day 1” value ([1]; 20 mg/kg) was 194.1 ± 4.41 and the “body weight, day 7” value ([1]; 20 mg/kg) was 189.3 ± 4.61. The “body weight, day 14” value ([1]; 20 mg/kg) was 190.3 ± 4.71, the “body weight, day 21” value ([1]; 20 mg/kg) was 186.7 ± 3.96 and the “body weight, day 28” value ([1]; 20 mg/kg) was 184.3 ± 4.33. For the same substance, the “blood glucose level, day 1” value ([2]; 10 mg/kg p.o. once daily) was 381.40 ± 4.30 mg/dL, the “blood glucose level, day 7” value ([2]; 10 mg/kg p.o. once daily, day 7, 10 mg/kg) was 280.90 ± 4.66 mg/dL and the “blood glucose level, day 14” value ([2]; 10 mg/kg p.o. once daily, day 14, 10 mg/kg) was 205.31 ± 4.01 mg/dL. For the same substance, the “blood glucose level, day 21” value ([2]; 10 mg/kg p.o. once daily, day 21, 10 mg/kg) was 150.45 ± 4.92 mg/dL, the “blood glucose level, day 28” value ([2]; 10 mg/kg p.o. once daily, day 28) was 135.67 ± 3.89 mg/dL and the “blood glucose level, day 1” value ([2]; 20 mg/kg p.o. once daily) was 380.30 ± 4.78 mg/dL. The “blood glucose level, day 7” value ([2]; 20 mg/kg p.o. once daily, day 7, 20 mg/kg) was 228.44 ± 5.06 mg/dL, the “blood glucose level, day 14” value ([2]; 20 mg/kg p.o. once daily, day 14, 20 mg/kg) was 166.09 ± 4.46 mg/dL and the “blood glucose level, day 21” value ([2]; 20 mg/kg p.o. once daily, day 21, 20 mg/kg) was 129.71 ± 4.09 mg/dL. For the same substance, the “blood glucose level, day 28” value [2, 6] was 111.81 ± 4.08 mg/dL, the insulin level ([3]; 10 mg/kg for 28 days) was 0.658 ± 0.31 ng/mL and the serum creatinine ([3]; 10 mg/kg for 28 days) was 0.82 ± 0.22 mg/dL. For the same substance, the “(ALP) IU” value ([3]; 10 mg/kg for 28 days) was 214.19 ± 4.11 IU, the “(SGOT) IU” value ([3]; 10 mg/kg for 28 days) was 25.81 ± 2.16 IU and the “(SGPT) IU” value ([3]; 10 mg/kg for 28 days) was 25.90 ± 2.11 IU. For the same substance, the insulin level ([3]; 20 mg/kg for 28 days) was 0.667 ± 0.40 ng/mL, the serum creatinine ([3]; 20 mg/kg for 28 days) was 0.75 ± 0.30 mg/dL and the “(ALP) IU” value ([3]; 20 mg/kg for 28 days) was 204.71 ± 4.13 IU. For the same substance, the “(SGOT) IU” value ([3]; 20 mg/kg for 28 days) was 22.31 ± 2.17 IU, the “(SGPT) IU” value ([3]; 20 mg/kg for 28 days) was 23.01 ± 2.11 IU and the LDL ([4]; 10 mg/kg for 28 days) was 130.21 ± 3.99 mg/dL. The TG ([4]; 10 mg/kg for 28 days) was 145.21 ± 4.98 mg/dL, the “total CH” value ([4]; 10 mg/kg for 28 days) was 151.07 ± 4.92 mg/dL and the HDL ([4]; 10 mg/kg for 28 days, 10 mg/kg) was 44.89 ± 3.01 mg/dL. For the same substance, the LDL ([4]; 20 mg/kg for 28 days) was 113.41 ± 4.71 mg/dL, the TG ([4]; 20 mg/kg for 28 days) was 116.82 ± 4.41 mg/dL and the “total CH” value ([4]; 20 mg/kg for 28 days) was 137.11 ± 3.71 mg/dL. The HDL ([4]; 20 mg/kg for 28 days, 20 mg/kg) was 52.07 ± 2.69 mg/dL, the “blood glucose level, 0 min” value ([5]; dose 10 mg/kg) was 103.41 ± 4.05 mg/dL and the “blood glucose level, 30 min” value ([5]; dose 10 mg/kg) was 125.39 ± 4.10 mg/dL. The “blood glucose level, 60 min” value ([5]; dose 10 mg/kg) was 120.41 ± 4.81 mg/dL, the “blood glucose level, 90 min” value ([5]; dose 10 mg/kg) was 112.61 ± 4.81 mg/dL and the “blood glucose level, 120 min” value ([5]; dose 10 mg/kg) was 114.91 ± 4.59 mg/dL. The “blood glucose level, 0 min” value ([5]; dose 20 mg/kg) was 100.93 ± 4.11 mg/dL, the “blood glucose level, 30 min” value ([5]; dose 20 mg/kg) was 119.91 ± 4.62 mg/dL and the “blood glucose level, 60 min” value ([5]; dose 20 mg/kg) was 121.66 ± 4.31 mg/dL. For the same substance, the “blood glucose level, 90 min” value ([5]; dose 20 mg/kg) was 111.22 ± 4.21 mg/dL, the “blood glucose level, 120 min” value ([5]; dose 20 mg/kg) was 109.78 ± 5.01 mg/dL and the IC50 (α-glucosidase) was 3.63 ± 0.36 µM.
With “N,N-Dimethyl-4-(4-(p-tolyl)-2,3-dihydrobenzo[b][1,5]thiazepin-2-yl)aniline [14B]” the mortality (Balb/C mice) was “no mortality”, the “toxic effects (diarrhea, convulsions, lethargy, sleeping, salivation, tremor)” value (Balb/C mice) was “no toxic effects” and the “body weight, day 1” value ([1]; 10 mg/kg) was 188.5 ± 4.07. For the same substance, the “body weight, day 7” value ([1]; 10 mg/kg) was 186.8 ± 4.39, the “body weight, day 14” value ([1]; 10 mg/kg) was 187.1 ± 4.33 and the “body weight, day 21” value ([1]; 10 mg/kg) was 181.6 ± 4.21. For the same substance, the “body weight, day 28” value ([1]; 10 mg/kg) was 179.3 ± 4.41, the “body weight, day 1” value ([1]; 20 mg/kg) was 189.1 ± 4.19 and the “body weight, day 7” value ([1]; 20 mg/kg) was 188.5 ± 4.21. The “body weight, day 14” value ([1]; 20 mg/kg) was 189.2 ± 4.66, the “body weight, day 21” value ([1]; 20 mg/kg) was 183.4 ± 4.18 and the “body weight, day 28” value ([1]; 20 mg/kg) was 182.5 ± 4.58. The “blood glucose level, day 1” value ([2]; 10 mg/kg p.o. once daily) was 369.82 ± 4.12 mg/dL, the “blood glucose level, day 7” value ([2]; 10 mg/kg p.o. once daily, day 7) was 294.04 ± 4.67 mg/dL and the “blood glucose level, day 14” value ([2]; 10 mg/kg p.o. once daily, day 14) was 196.39 ± 4.12 mg/dL. The “blood glucose level, day 21” value ([2]; 10 mg/kg p.o. once daily, day 21) was 151.11 ± 4.39 mg/dL, the “blood glucose level, day 28” value ([2]; 10 mg/kg p.o. once daily, day 28, 10 mg/kg) was 134.20 ± 4.21 mg/dL and the “blood glucose level, day 1” value ([2]; 20 mg/kg p.o. once daily) was 370.33 ± 3.98 mg/dL. For the same substance, the “blood glucose level, day 7” value ([2]; 20 mg/kg p.o. once daily, day 7) was 231.69 ± 5.20 mg/dL, the “blood glucose level, day 14” value ([2]; 20 mg/kg p.o. once daily, day 14) was 158.26 ± 4.67 mg/dL and the “blood glucose level, day 21” value ([2]; 20 mg/kg p.o. once daily, day 21) was 127.21 ± 4.81 mg/dL. For the same substance, the “blood glucose level, day 28” value [2, 6] was 109.71 ± 4.23 mg/dL, the insulin level ([3]; 10 mg/kg for 28 days) was 0.690 ± 0.27 ng/mL and the serum creatinine ([3]; 10 mg/kg for 28 days) was 0.75 ± 0.36 mg/dL. The “(ALP) IU” value ([3]; 10 mg/kg for 28 days) was 210.98 ± 4.39 IU, the “(SGOT) IU” value ([3]; 10 mg/kg for 28 days) was 25.56 ± 2.18 IU and the “(SGPT) IU” value ([3]; 10 mg/kg for 28 days) was 25.08 ± 2.78 IU. The insulin level ([3]; 20 mg/kg for 28 days) was 0.697 ± 0.34 ng/mL, the serum creatinine ([3]; 20 mg/kg for 28 days) was 0.72 ± 0.30 mg/dL and the “(ALP) IU” value ([3]; 20 mg/kg for 28 days) was 203.51 ± 4.34 IU. The “(SGOT) IU” value ([3]; 20 mg/kg for 28 days) was 22.20 ± 2.21 IU, the “(SGPT) IU” value ([3]; 20 mg/kg for 28 days) was 22.82 ± 2.91 IU and the HDL ([4]; 10 mg/kg for 28 days) was 45.25 ± 2.15 mg/dL. The LDL ([4]; 10 mg/kg for 28 days) was 129.08 ± 4.06 mg/dL, the TG ([4]; 10 mg/kg for 28 days) was 144.11 ± 4.39 mg/dL and the “total CH” value ([4]; 10 mg/kg for 28 days, 10 mg/kg) was 149.08 ± 4.12 mg/dL. It also gave an HDL ([4]; 20 mg/kg for 28 days) of 55.21 ± 2.66 mg/dL, an LDL ([4]; 20 mg/kg for 28 days) of 110.41 ± 3.90 mg/dL and a TG ([4]; 20 mg/kg for 28 days) of 115.24 ± 4.13 mg/dL. For the same substance, the “total CH” value ([4]; 20 mg/kg for 28 days, 20 mg/kg) was 135.11 ± 4.02 mg/dL, the “blood glucose level, 0 min” value ([5]; dose 10 mg/kg) was 104.21 ± 4.67 mg/dL and the “blood glucose level, 30 min” value ([5]; dose 10 mg/kg) was 124.02 ± 4.01 mg/dL. For the same substance, the “blood glucose level, 60 min” value ([5]; dose 10 mg/kg) was 119.33 ± 4.63 mg/dL, the “blood glucose level, 90 min” value ([5]; dose 10 mg/kg) was 114.98 ± 4.03 mg/dL and the “blood glucose level, 120 min” value ([5]; dose 10 mg/kg) was 116.49 ± 4.71 mg/dL. The “blood glucose level, 0 min” value ([5]; dose 20 mg/kg) was 103.87 ± 4.18 mg/dL, the “blood glucose level, 30 min” value ([5]; dose 20 mg/kg) was 119.61 ± 4.55 mg/dL and the “blood glucose level, 60 min” value ([5]; dose 20 mg/kg) was 116.20 ± 4.78 mg/dL. For the same substance, the “blood glucose level, 90 min” value ([5]; dose 20 mg/kg) was 112.69 ± 4.11 mg/dL, the “blood glucose level, 120 min” value ([5]; dose 20 mg/kg) was 111.61 ± 4.97 mg/dL and the IC50 (α-glucosidase) was 3.34 ± 0.27 µM.
